Data set [1] has as its system 3T3-L1. As to the kind of experiment: Lipid lowering activity in mouse 3T3-L1 cells assessed as adipogenic cocktail-induced triglyceride levels at 1 uM by GPO-POD assay. Type of data set: functional, cell-based. To be noted: time day <=6. The procedure, abridged:
(§1)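 Confluent 3T3-L1 cells were treated from day 0 in cocktail (IBMX, dexamethasone, insulin) for 3 days, then re-dosed in insulin medium for 3 more days. For dose–response, concentrations were 0–10 µM (0.01, 0.1, 0.3, 1, 3, 10). On day 6, cells were lysed in 0.2% Triton X-100 and TG was measured by GPO-POD and normalized to BCA protein as % of control. EC50 was fitted from the dose–response. N = 4.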

In data set [2] the test system is Mus musculus. As to the kind of experiment: Anti-hyperglycemic activity in high fat diet-induced obese C57BL/6J mouse model assessed as decrease in blood glucose level at 20 mg/kg, ip after 6 hrs. The data set is classed as functional, organism-based. The procedure, abridged:
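C57BL/6J mice fed HFC diet (60% fat, 1% cholesterol). Single i.p. injection of saline or compound at 20 mg/kg. Blood glucose measured with a glucose monitor at 0, 0.5, 1, 2, 4, 8, 12 and 24 h.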

The subject of data set [3] is 3T3-L1. As to the kind of experiment: Lipid lowering activity in mouse 3T3-L1 cells assessed as reduction in adipogenic cocktail-induced triglyceride levels at 1 uM incubated for 6 days by Oil-red O staining based assay. The note with it: time 6.0 day. The data set is classed as functional, cell-based. The procedure, abridged: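 Differentiating 3T3-L1 cells were treated at 1 µM for 6 days, then washed with PBS and fixed in 4% formaldehyde for 1 h. Cells were stained with 0.3% Oil Red O for 30 min at room temperature in the dark and imaged at ×200.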

A short description of data set [4]: AUC(0 to infinity) in Sprague-Dawley rat at 2 mg/kg, iv up to 24 hrs by LC-MS/MS analysis. The note with it: in vivo. Further details: route intravenous, dose 2 mg/kg, time <=24. The data set is classed as ADME, organism-based. In short, it runs like this:
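Male Sprague-Dawley rats (180-220 g, n = 3) received a single intravenous dose of 2 mg/kg in ethanol/saline (5:95). Blood was sampled at 0, 30 min, 1, 2, 4, 8, 12 and 24 h after dosing and centrifuged to plasma. Plasma drug levels were measured by LC-MS/MS, and pharmacokinetic parameters were calculated from the concentration-time data.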

For data set [5], the system named is Mus musculus. As to the kind of experiment: Antiobesity activity in high fat diet-induced obese C57BL/6J mouse model assessed as albumin level at 20 mg/kg, ip administered for every other days for 6 weeks by auto-analyzer method (reference value: 38.7 […]). The data set is classed as functional. In short, it runs like this: (§2)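 Male C57BL/6J mice (7–8 weeks) fed HFC diet (60% fat, 1% cholesterol) for up to 14 weeks. From week 9, given 20 mg/kg i.p. every other day for 6 weeks in saline with 10% ethanol and 10% castor oil, or vehicle. Body weight and food intake recorded daily. At end, mice fasted 6 h, anesthetized, and blood collected into EDTA. Plasma chemistry run on an auto-analyzer; insulin by ultra-sensitive ELISA.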

The test system of data set [6] is Mus musculus. As to the kind of experiment: Antiobesity activity in high fat diet-induced obese C57BL/6J mouse model assessed as ALT level at 20 mg/kg, ip administered for every other days for 6 weeks by auto-analyzer method (reference value: 231.9 +/- 18.5 U/L). Type of data set: functional. In short, it runs like this:
as §2

Data set [7] has as its system 3T3-L1. As to the kind of experiment: Inhibition of mouse 3T3-L1 cells adipocyte differentiation assessed as reduction in adipogenic cocktail-induced SCD1 protein expression at 0.3 to 1 uM after 6 days by Western blot analysis. Type of data set: functional, cell-based. The note with it: dose 0.3-1 µM, time 6.0 day. In short, it runs like this:
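3T3-L1 preadipocytes were differentiated with cocktail for 3 days, then insulin medium for 3 days, with compound (0.3 or 1 µM) present throughout. Cells were harvested on day 6 and proteins measured by Western blot, with densitometry normalized to actin.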
A general note: A western blot detects proteins with antibodies after separation by electrophoresis.

In data set [8] the test system is 3T3-L1. As to the kind of experiment: Activation of AMPK pathway in mouse 3T3-L1 cells assessed as increase in TFAM mRNA expression at 0.3 to 1 uM after 24 hrs by RT-qPCR analysis. The data set is classed as cell-based. The note with it: filed as activator, dose 0.3-1 µM.
Data set [9] can be described thus: Half life in Sprague-Dawley rat at 2 mg/kg, iv up to 24 hrs by LC-MS/MS analysis. The note with it: in vivo. The data set is classed as ADME, organism-based. In short, it runs like this:
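Male SD rats (180–220 g, n = 3) received compound in ethanol/saline (5:95), either intravenously at 2 mg/kg or intragastrically at 5 mg/kg. Plasma was sampled at 0, 0.5, 1, 2, 4, 8, 12 and 24 h. Concentrations were measured by LC-MS/MS, and PK parameters were calculated from the concentration–time data.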

For data set [10], the system named is Mus musculus. As to the kind of experiment: Antiobesity activity in high fat diet-induced obese C57BL/6J mouse model assessed as TG level at 20 mg/kg, ip administered for every other days for 6 weeks by auto-analyzer method (reference value: 1.2 +/- 0.02 mM). Type of data set: functional. In short, it runs like this:
as §2

Data set [11] deals with Mus musculus. As to the kind of experiment: Antiobesity activity in high fat diet-induced obese C57BL/6J mouse model assessed as LDL cholesterol level at 20 mg/kg, ip administered for every other days for 6 weeks by auto-analyzer method (reference value: 0.9 +/- 0.4 mM). The data set is classed as functional. In short, it runs like this: as §2
The subject of data set [12] is Mus musculus. As to the kind of experiment: Antiobesity activity in high fat diet-induced obese C57BL/6J mouse model assessed as total bilirubin level at 20 mg/kg, ip administered for every other days for 6 weeks by auto-analyzer method (reference value: 1.3 +/- 0.12 mM). Type of data set: functional.
In data set [13] the test system is Mus musculus. As to the kind of experiment: Antiobesity activity in high fat diet-induced obese C57BL/6J mouse model assessed as ratio of LDL cholesterol level to HDL cholesterol level at 20 mg/kg, ip administered for every other days for 6 weeks by auto-analyzer method (reference value: 0.4 +/- 0.13). The data set is classed as functional.
The subject of data set [14] is 3T3-L1. As to the kind of experiment: Inhibition of mouse 3T3-L1 cells adipocyte differentiation assessed as reduction in adipogenic cocktail-induced PPARgamma protein expression at 0.3 to 1 uM after 24 hrs by Western blot analysis. Type of data set: functional, cell-based. To be noted: dose 0.3-1 µM. In short, it runs like this:
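3T3-L1 preadipocytes were exposed to adipogenic cocktail with compound (0.3 or 1 µM) and harvested on day 1. Lysates were resolved by SDS-PAGE, immunoblotted (primary antibody overnight at 4 °C, HRP secondary) and quantified by densitometry normalized to actin.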

Data set [15] concerns Mus musculus. As to the kind of experiment: Antiobesity activity in high fat diet-induced obese C57BL/6J mouse model assessed as decrease in calorie intake at 20 mg/kg, ip administered for every other days for 6 weeks. Type of data set: functional, organism-based. In short, it runs like this: as §2
Data set [16] concerns Mus musculus. As to the kind of experiment: Antiobesity activity in high fat diet-induced obese C57BL/6J mouse model assessed as decrease in size of adipocytes at 20 mg/kg, ip administered for every other days for 6 weeks by H and E staining based assay. Type of data set: functional, organism-based.
For data set [17], the system named is Mus musculus. As to the kind of experiment: Antiobesity activity in high fat diet-induced obese C57BL/6J mouse model assessed as AST level at 20 mg/kg, ip administered for every other days for 6 weeks by auto-analyzer method (reference value: 341.6 +/- 23.8 U/L). Type of data set: functional. The procedure, abridged: as §2
Data set [18] deals with 3T3-L1. As to the kind of experiment: Lipid lowering activity in mouse 3T3-L1 cells assessed as adipogenic cocktail-induced triglyceride levels at 1 uM incubated for 6 days by GPO-POD assay relative to control. Type of data set: functional. To be noted: time 6 day. In short, it runs like this:
as §1

The test system of data set [19] is 3T3-L1. As to the kind of experiment: Activation of AMPK pathway in mouse 3T3-L1 cells assessed as increase in ACSL mRNA expression at 1 uM after 24 hrs by RT-qPCR analysis. The data set is classed as cell-based. To be noted: filed as activator. (In qPCR the cycle at which signal appears reflects the starting amount.)
Data set [20] relates to 3T3-L1. As to the kind of experiment: Activation of AMPK pathway in mouse 3T3-L1 cells assessed as increase in NRF2 mRNA expression at 1 uM after 24 hrs by RT-qPCR analysis. Type of data set: cell-based. To be noted: filed as activator.
A short description of data set [21]: Apparent volume of distribution in Sprague-Dawley rat at 2 mg/kg, iv up to 24 hrs by LC-MS/MS analysis. The note with it: in vivo, read-out: Vz.

The source made the active and inactive calls. The rule behind the calls is not given here.

For orientation: AUC(0-inf) means total exposure, with the tail of the curve extrapolated. In general, half-life refers to how long it takes for the measured level to halve. High values mean slow loss, low ones fast loss. In the case of `COc1ccc2[nH]c(-c3nc(NCCCCN4CCCC4)c4ccccc4n3)c(C=O)c2c1`, the Activity entry with 3T3-L1 [1] is “Dose-dependent effect”; in the data set on Mus musculus [5], 30.4 g/L; in the data set with Mus musculus [6], 52 U/L; in the data set with Mus musculus [10] it was 0.92 mM; in the data set on Mus musculus [11], 0.81 mM; in the data set on Mus musculus [12], 0.9 mmol. In addition, in the data set with Mus musculus [17], the Activity amounted to 163.7 U/L. In addition, the outcome with Mus musculus [2], in the data set on 3T3-L1 [3], with 3T3-L1 [8] and with Mus musculus [16] was Active. In addition, in [4], the AUC(0-inf) came to 0.314 µg·h/mL. Moreover, the inhibition entry in the data set on 3T3-L1 [7] and in the data set on 3T3-L1 [14] was “Active” throughout. The compound also showed a half-life in data set [9] of 4.4 h. Further, in the data set with Mus musculus [13], the Ratio stood at 0.25. Besides, the result with Mus musculus [15] was inactive.
In the case of `CN(C)CCCNc1nc(-c2[nH]c3ccccc3c2C=O)nc2ccccc12`, in the data set with 3T3-L1 [18], the Activity came out at 20.8%. Also, the outcome with 3T3-L1 [19] and in the data set on 3T3-L1 [20] was Active. The Vd in data set [21] was 33.8 L/kg.

The values above are taken from ChEMBL document CHEMBL4732044, “Discovery of a promising agent IQZ23 for the treatment of obesity and related metabolic disorders” (Eur J Med Chem, 2020).
